According to ChEMBL document CHEMBL1124970, “New leupeptin analogues: synthesis and inhibition data” (J Med Chem, 1990):
Where a SMILES comes first, the peptide text is derived from it. [ ]: non-standard residue; d: D form. The star is where a group is joined. Orn = NCCC[C@H](N)C(=O)O; Cbz = O=C(OCc1ccccc1)*

How the values were obtained:
Plasminogen [1] = target: T1, Plasminogen (Rattus norvegicus, UniProt Q01177); assay: Inhibition of plasmin
In short: (§1)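 Plasmin (0.25 casein units/mL stock, in 50% glycerol/2 mM HCl with 5 g/L carbowax) in 0.5 M Tris pH 8.0 with 0.12 M NaCl, inhibitor added in 1% DMSO/water, 37 °C. D-Val-Leu-Lys p-nitroanilide (3.35 mM stock) added, 1 min incubation, then A405 change followed over 10 min. Four runs at ≥5 inhibitor concentrations; % inhibition vs log[I] gives IC50.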

Serine protease 1 [2] = target: T2, Serine protease 1 (Homo sapiens, UniProt P07477); assay: Evaluated for the inhibition of trypsin
T2 sequence (P07477 whole entry): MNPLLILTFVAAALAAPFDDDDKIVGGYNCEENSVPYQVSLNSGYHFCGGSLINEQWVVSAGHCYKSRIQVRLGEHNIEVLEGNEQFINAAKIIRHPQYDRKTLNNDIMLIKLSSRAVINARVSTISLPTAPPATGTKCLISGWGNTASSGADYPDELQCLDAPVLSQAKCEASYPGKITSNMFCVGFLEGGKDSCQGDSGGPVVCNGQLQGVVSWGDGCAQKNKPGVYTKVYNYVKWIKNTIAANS
In short: (§2)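 Trypsin (0.01 g/L stock in 0.001 N HCl) in 0.046 M Tris with 0.0115 M CaCl2, pH 8.1, inhibitor in 1% DMSO/water, 37 °C. Tosyl-L-arginine methyl ester (0.01 M stock) added, 2 min incubation, A247 change read over 10 min. Each inhibitor level run four times, five or more levels; IC50 from % inhibition plotted against log concentration.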

Kallikrein-1 = Kallikrein-1 (Homo sapiens, UniProt P06870); assay: Inhibition of Kallikrein proteolytic enzyme
Kallikrein-1, sequence (P06870 whole entry): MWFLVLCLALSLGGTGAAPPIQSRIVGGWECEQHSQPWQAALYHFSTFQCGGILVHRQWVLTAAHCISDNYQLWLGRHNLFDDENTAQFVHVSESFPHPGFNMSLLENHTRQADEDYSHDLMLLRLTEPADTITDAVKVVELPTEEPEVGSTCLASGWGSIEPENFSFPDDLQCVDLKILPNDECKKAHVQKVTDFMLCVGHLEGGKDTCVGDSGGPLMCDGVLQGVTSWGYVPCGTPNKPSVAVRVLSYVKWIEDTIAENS
In short: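 Human urinary kallikrein (0.3 units/mL stock) at 37 °C in 0.46 M Tris pH 8.0 containing 0.0115 M NaCl, inhibitor in 1% DMSO/water. Benzoylarginine ethyl ester (0.5 mM stock) substrate, 2 min incubation, absorbance change at 253 nm over 10 min. Quadruplicate measurements at ≥5 inhibitor concentrations; IC50 read from % inhibition vs log inhibitor concentration.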

Plasminogen [3] = target: T1, Plasminogen; assay: Evaluated for the inhibition of plasmin.(no inhibition at 400 uM); in short: as §1
Serine protease 1 [4] = target: T2, Serine protease 1; assay: Evaluated for the inhibition of trypsin.(no inhibition at 400 uM); in short: as §2
Plasminogen [5] = target: T1, Plasminogen; assay: Evaluated for the inhibition of plasmin.( no inhibition at 400 uM); in short: as §1

T1 sequence (Q01177 97-581 limits assumed): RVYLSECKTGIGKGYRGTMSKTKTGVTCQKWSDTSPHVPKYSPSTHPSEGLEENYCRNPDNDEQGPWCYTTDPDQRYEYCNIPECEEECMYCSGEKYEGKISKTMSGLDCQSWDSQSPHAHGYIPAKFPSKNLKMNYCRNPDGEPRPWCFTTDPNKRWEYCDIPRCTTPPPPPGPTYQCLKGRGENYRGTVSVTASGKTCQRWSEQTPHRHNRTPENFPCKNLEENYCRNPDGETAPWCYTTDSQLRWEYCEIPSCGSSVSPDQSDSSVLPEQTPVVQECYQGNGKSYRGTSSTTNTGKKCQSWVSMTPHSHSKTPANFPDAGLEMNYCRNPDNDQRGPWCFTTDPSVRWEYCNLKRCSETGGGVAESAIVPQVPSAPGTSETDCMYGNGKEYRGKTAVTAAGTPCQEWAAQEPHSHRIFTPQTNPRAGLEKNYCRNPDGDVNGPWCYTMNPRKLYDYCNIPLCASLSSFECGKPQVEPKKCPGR
T1 sequence (Q01177 582-812 limits assumed): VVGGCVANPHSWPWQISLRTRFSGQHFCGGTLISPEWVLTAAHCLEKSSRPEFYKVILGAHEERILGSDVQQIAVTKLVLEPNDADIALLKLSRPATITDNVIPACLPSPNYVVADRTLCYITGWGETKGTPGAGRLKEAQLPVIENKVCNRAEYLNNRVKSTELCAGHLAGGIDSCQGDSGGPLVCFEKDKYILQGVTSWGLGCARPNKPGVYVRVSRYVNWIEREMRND

Row | Structure (SMILES) | IC50 (Plasminogen [1]) | IC50 (Serine protease 1 [2]) | IC50 (Kallikrein-1) | IC50 (Plasminogen [3]) | IC50 (Serine protease 1 [4]) | IC50 (Plasminogen [5])
1 | CC(C)C[C@H](NC(=O)OCc1ccccc1)C(=O)N[C@@H](CC(C)C)C(=O)N[C@H](C=O)CCCN=C(N)N | 128 µM | 164 µM | 36 µM |  |  | 
2 | CC(C)C[C@H](NC(=O)OCc1ccccc1)C(=O)N[C@@H](CC(C)C)C(=O)N[C@H](C=O)CCCCN (Cbz-Leu-Leu-Lys-aldehyde) | 184 µM | 196 µM | 19 µM |  |  | 
3 | CC(C)C[C@H](NC(=O)OCc1ccccc1)C(=O)N[C@@H](CC(C)C)C(=O)N[C@H](C=O)CCCN (Cbz-Leu-Leu-[Orn]-aldehyde) |  |  | 29.3 µM | > 400 µM | > 400 µM | 
4 | CC(C)C[C@H](NC(=O)OCc1ccccc1)C(=O)N[C@H](C(=O)N[C@H](C=O)CCCN=C(N)N)C(C)C (Cbz-Leu-Val-Arg-aldehyde) | 10.2 µM | 81.4 µM | 11.2 µM |  |  | 
5 | CC(C)C[C@H](NC(=O)OCc1ccccc1)C(=O)N[C@H](C(=O)N[C@H](C=O)CCCCN)C(C)C (Cbz-Leu-Val-Lys-aldehyde) | 18.5 µM |  | 14.8 µM |  | > 400 µM | 
6 | CC(C)C[C@H](NC(=O)OCc1ccccc1)C(=O)N[C@H](C(=O)N[C@H](C=O)CCCN)C(C)C (Cbz-Leu-Val-[Orn]-aldehyde) | 432 µM |  | 53.8 µM |  | > 400 µM | 

Continued, values first:

Row | IC50 (Plasminogen [1]) | IC50 (Serine protease 1 [2]) | IC50 (Kallikrein-1) | IC50 (Plasminogen [3]) | IC50 (Serine protease 1 [4]) | IC50 (Plasminogen [5]) | Structure (SMILES)
7 | 79.9 µM | 107 µM | 33.3 µM |  |  |  | CC(C)C[C@H](NC(=O)OCc1ccccc1)C(=O)N[C@@H](Cc1ccccc1)C(=O)N[C@H](C=O)CCCN=C(N)N (Cbz-Leu-Phe-Arg-aldehyde)
8 | 47 µM |  | 20.3 µM |  | > 400 µM |  | CC(C)C[C@H](NC(=O)OCc1ccccc1)C(=O)N[C@@H](Cc1ccccc1)C(=O)N[C@H](C=O)CCCCN (Cbz-Leu-Phe-Lys-aldehyde)
9 |  |  | 82.4 µM |  | > 400 µM | > 400 µM | CC(C)C[C@H](NC(=O)OCc1ccccc1)C(=O)N[C@@H](Cc1ccccc1)C(=O)N[C@H](C=O)CCCN (Cbz-Leu-Phe-[Orn]-aldehyde)
10 | 10.2 µM | 45.9 µM | 25.7 µM |  |  |  | CC(C)C[C@H](NC(=O)[C@H](Cc1ccccc1)NC(=O)OCc1ccccc1)C(=O)N[C@H](C=O)CCCN=C(N)N (Cbz-Phe-Leu-Arg-aldehyde)
11 | 8.9 µM |  | 25.6 µM |  | > 400 µM |  | CC(C)C[C@H](NC(=O)[C@H](Cc1ccccc1)NC(=O)OCc1ccccc1)C(=O)N[C@H](C=O)CCCCN (Cbz-Phe-Leu-Lys-aldehyde)
12 | 242 µM |  | 112 µM |  | > 400 µM |  | CC(C)C[C@H](NC(=O)[C@H](Cc1ccccc1)NC(=O)OCc1ccccc1)C(=O)N[C@H](C=O)CCCN (Cbz-Phe-Leu-[Orn]-aldehyde)
